For the assay, the target named is Regulator of G-protein signaling 8 (Homo sapiens) (UniProt P57771). In words: RGS8-Galphao interaction modulators, SAR follow-up, biochemical, multiplex bead flow cytometry, SAR compounds (AID 2307). Particulars: bead-based flow cytometry, AF488-Galphao binding to RGS8; for Ki: measured here: Ki calculated from EC50. In short, it runs like this: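 System: Biotinylated human RGS8 captured on streptavidin beads, multiplexed bead sets | Medium: HEPES, NaCl, Lubrol and BSA buffer at pH 8.0 | Times: Bead–Galphao binding for 30–90 min at room temperature | Technique: Flow cytometry, median green bead fluorescence at 530 nm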
Sequence of Regulator of G-protein signaling 8 (Homo sapiens) (P57771 whole entry, looked up): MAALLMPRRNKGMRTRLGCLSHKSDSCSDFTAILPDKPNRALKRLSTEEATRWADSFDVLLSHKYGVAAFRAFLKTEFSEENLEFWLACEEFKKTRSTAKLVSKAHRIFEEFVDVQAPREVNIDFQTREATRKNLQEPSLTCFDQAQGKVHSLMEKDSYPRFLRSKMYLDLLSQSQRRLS

Our source for the Ki and EC50 values is PubChem BioAssay AID2307 (NMMLSC, 2010).

Usually Ki stands for a dissociation constant, usually derived from enzyme kinetics or from competition with a known ligand. As a reminder, the EC50 is the midpoint of the concentration-response curve.

On to `O=c1c2ccccc2sn1-c1ccc(S(=O)(=O)N2CCCC2)cc1`, for which the inhibition constant Ki was 20 nM.
For `NS(=O)(=O)c1ccc(N/N=C/c2ccc(O)c(O)c2O)c([N+](=O)[O-])c1`, the EC50 is 29 nM and the Ki is 20 nM.
`CCN(CC)S(=O)(=O)c1cccc(-c2n[nH]c(=S)n2/N=C/c2ccc(C(=O)OC)cc2)c1`: the Ki is 2590 nM.
In the case of `CC1(C)OC(=O)C(=Cc2ccc(-c3ccc(S(N)(=O)=O)cc3)o2)C(=O)O1`, the Ki was 580 nM.
On the same count and under the same terms, in the case of `CCN(CC)S(=O)(=O)c1cccc(C(=O)N/N=C/c2ccc(O)c(O)c2O)c1` it was 340 nM; in that of `Cc1cccc(N2CCN(C(=O)COc3nsc4nc(C)cc(C)c34)CC2C)c1` (stereo not given), 2640 nM.
On the same count and under the same terms, the same measure for `CN1CCN(C2=C(Cl)C(=O)C(c3cnc(N4CCCCC4)s3)=C(Cl)C2=O)CC1`: 20 nM; for `CN=c1scc(C)n1/N=C/c1ccc(O)c(O)c1O`: 260 nM.
For `O=C(COc1ccccc1C(=O)N/N=C/c1ccc(O)c(O)c1)N/N=C/c1ccc(O)c(O)c1`, the Ki is 100 nM.
Take `CCOC(=O)c1sc(NC(=O)CSc2nnc(Cc3ccccc3)o2)c(C#N)c1C`: the Ki was 150 nM.
Same read-out and setting: the same measure for `Cc1cccc(N2CCN(C(=O)Cn3sc4nc(C)cc(C)c4c3=O)CC2C)c1` (stereo not given): 460 nM; for `COC(=O)CCC(=O)Nc1sc(C)c(C)c1C(N)=O`: 700 nM; for `CCC(=O)NC(c1ccc(C)cc1)c1cc([N+](=O)[O-])c2cccnc2c1O` (stereo not given): 3590 nM.
Still for that read-out and setting: the same measure for `O=C(Cc1csc(N2CCOCC2)n1)N/N=C/c1ccc(O)c(O)c1O`: 320 nM.
Same read-out and setting: the same measure for `CCN=c1scc(C)n1/N=C/c1ccc(O)c(O)c1O`: 470 nM.
Turning to `Cc1[nH]n(-c2ccccc2)c(=S)c1C=NCCCN=Cc1c(C)[nH]n(-c2ccccc2)c1=S`, the Ki was 430 nM.
Still for that read-out and setting: the same measure for `CC(NC(=O)c1sc2cc([N+](=O)[O-])ccc2c1Cl)C(C)(C)C` (stereo not given): 170 nM; for `Nc1c(C(=O)NCC2CCCO2)sc2nc3c(c(-c4ccco4)c12)CC/C3=C/c1ccco1` (stereo not given): 400 nM.
Still for that read-out and setting: the same measure for `CC(=O)OCCCNc1cc(Sc2nc3ccccc3s2)c2nonc2c1[N+](=O)[O-]`: 70 nM.
Turning to `COc1ccc(C2=CC(=O)C=CC2=O)cc1`, the Ki is 150 nM.
The same measure, in the same setting: in the case of `O=C(NCCCN1CCOCC1)c1sc2cc([N+](=O)[O-])ccc2c1Cl` it was 470 nM; in that of `Cc1cc(Cl)ccc1N=c1ssnc1Cl`, 110 nM.
Same read-out and setting: in the case of `Cc1[nH]n(-c2ccccc2)c(=S)c1C=Nc1cccc([N+](=O)[O-])c1` it was 180 nM; in that of `O=C1C(Cl)=C(N2CCCCC2)C(=O)C(Cl)=C1c1cnc(N2CCCCC2)s1`, 60 nM.
